A selection: hits, their analogues and other compounds. The true share with any hit is near 9.4%.
Beta apoptosis: blocks beta cell apoptosis | INS-1E cytokine-induced death, ATP luminescence, 48 h; percent of positive-control rescue, neutral wells zero | AID 435005 | 300,000 tested, 0.8% active | protection from apoptosis, % (no concentration beside the values);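 active = Every replicate reaches about 75%, or at least half do and their mean reaches it too, limit read from the data; inconclusive = At least half of replicates reach the limit but their mean does not; inactive = Under half of replicates reach the limit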;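 note: higher means more ATP so stronger rescue from cytokine killing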
CSC inhib: cancer stem cell inhibition; cancer stem cell-like cells viability, luminescence; inhibition, % at 7.5 µM; 300,000 tested, 1.1% active; in the data active = inhibition above about 75%; inconclusive = no clear call, values can overlap the other calls; tested in HMLE shEcad cells
SKKanGAS inh: SKKanGAS growth inhibition; S. pyogenes SKKanGAS, kanamycin growth, BacTiter-Glo, 6 h; AID 1662; 300,000 tested, 1.3% active; inhibition, % at 7.5 µM;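 active = mean replicate score, as percent of positive control median, at least 50; inconclusive = mean below 50 but one replicate at or above 50; inactive = mean and every replicate below 50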;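 note: strain carries kanamycin resistance gene driven by streptokinase promoter and grows in 40 µg/ml kanamycin; loss of luminescence reflects streptokinase promoter inhibition or plain growth inhibition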
Lmaj promast: reduces viability of Leishmania major promastigotes. resazurin fluorescence viability. inhibition, % at 10 µM. 200,000 tested, 9% active. AID 1063; in the data active = inhibition above about 50%;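 note: promastigotes grown with compound for 44 hours at 28 °C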
Mdm2 MdmX PPI: human Mdm2/MdmX binding inhibition | O15151+Q00987 | SaOS-2 split-luciferase Mdm2/MdmX complementation, luminescence | inhibition, % at 8 µM | 330,000 tested, 3% active | AID 485346;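 active = inhibition of at least 50% at 8 µM in the primary screen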
T cruzi inh: T. cruzi replication inhibition. inhibition, % (concentration not given with the values). T. cruzi beta-gal in NIH3T3, luminescence, 90 h. 300,000 tested, 1.4% active;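 active = mean inhibition across valid replicates above about 55%, limit read from the data; inconclusive = mean below that limit but half or more replicates reach it; inactive = mean below it, under half of replicates reach it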;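 note: signal also drops with host cell toxicity which is not excluded here; higher percent means less beta-gal luminescence so fewer parasites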
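System – NIH/3T3 host cells with β-galactosidase reporter T. cruzi · Doses – single 50 nL compound addition per well in DMSO · Reagent – 5000 T. cruzi trypomastigotes/well · Medium – Low-serum DMEM with 2% FBS · Timing – ≥90 h infection period, 3 h prior cell attachment · Evaluation – parasite load inhibition, % · Technique – GalScreen luminescence, 60 min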
Numbers stand for hits; i = inactive; ? = inconclusive; nt = no result shown.

SMILES | Beta apoptosis | CSC inhib | SKKanGAS inh | Lmaj promast | Mdm2 MdmX PPI | T cruzi inh
CN(CCc1ccccn1)Cc1ccc(Cl)c(Cl)c1 | i | i | i | nt | i | 62
Cn1c2ccccc2c(=O)c2c(=O)n(C3CCCCCC3)c(C3CCCCC3)nc21 | nt | nt | i | 74 | nt | i
COc1nc(Nc2ccc([N+](=O)[O-])cc2)nc(NC2CCCCC2)n1 | i | i | i | 89 | i | i
Cc1nn(C)cc1/C=N/NC(=O)c1ccco1 | i | i | i | nt | i | i
O=C(CN1CCOCC1)Nc1ccc(N2CCN(c3ccccc3)CC2)c(F)c1 | i | i | i | i | i | i
CCN(c1ccc(NC(=O)CCNC(=O)c2ccco2)cc1)C(C)C | i | i | i | 54 | i | i
Cn1cc(/C=N/NC(=O)c2ccccc2O)c2ccccc21 | i | i | i | nt | i | i
O=C(Nc1ccc(F)cc1)c1nc2c(nnn2Cc2cccc3ccccc23)c(=O)[nH]1 | i | i | 61.7 | nt | i | i
COc1cccc(C2CC(c3cccc(Br)c3)n3nc(N)nc3N2)c1 (stereo unspecified) | i | i | i | 75 | i | i
CCN(CC)CCNC(=O)C1(O)c2cc(Br)ccc2NC(=O)N1c1c(F)cccc1F (stereo unspecified) | i | i | i | nt | i | i
NC(=O)C1CCN(Cc2cccc(OCc3ccccc3)c2)CC1 | i | i | i | nt | i | i
O=[N+]([O-])c1cc(C(F)(F)F)ccc1NCCc1c[nH]c2ccccc12 | i | 99 | i | i | i | i
COc1cccc(-n2nnc3c(=O)n(CC(=O)N4CCC(Cc5ccccc5)CC4)cnc32)c1 | i | i | i | 94 | i | i
COc1ccc(/C=C/c2c(-c3ccc(OC)cc3)oc3ccc(-c4ccc(OC)cc4)cc23)cc1 | i | i | i | nt | i | i
Cc1ccc(-c2nc(CN(C)Cc3cccc4cnccc34)c(C)o2)s1 | i | i | i | i | i | i
O=S(=O)(Cc1ncc(C(F)(F)F)cc1Cl)c1ccccc1 | i | i | i | nt | i | i
NC(=O)COc1ccccc1/C=C1/SC(=O)N(CC(=O)N2CCc3ccccc3C2)C1=O | i | i | i | 95 | i | nt
Nc1ccc(N2CCCCC2)c(S(=O)(=O)Nc2ccccc2Cl)c1 | i | i | i | nt | i | i
Cc1cc(C)nc(-n2ncc3c2CC(c2ccccc2)CC3=O)n1 (stereo unspecified) | i | i | i | i | i | i
CSc1cccc(NC(=O)Cc2ccccc2[N+](=O)[O-])c1 | i | i | i | i | i | i
CC(C)C[C@H]1CN=C(Nc2ccccc2)N1CCC(C)c1ccccc1 (stereo partly specified) | 103.0 | i | nt | nt | i | nt
O=C(NCCc1cn2ccccc2n1)c1cc(COc2ccc3ncccc3c2)on1 | 104 | i | i | i | i | i
Cc1cc(NC(=O)CN2CCN(C/C=C/c3ccccc3)CC2)c([N+](=O)[O-])cc1C | i | i | i | 85 | i | i
CCN(CC)N=Nc1ccc(S(=O)(=O)N2CCSC2C(=O)O)cc1 (stereo unspecified) | i | i | i | i | i | i
CC1CCC(NC(=O)CCS(=O)(=O)c2ccc3c(c2)NC(=O)C(C)S3)CC1 (stereo unspecified) | i | i | i | nt | i | i
SMILES | Beta apoptosis | CSC inhib | SKKanGAS inh | Lmaj promast | Mdm2 MdmX PPI | T cruzi inh
CCNC(=S)SCCOc1ccc(C)cc1 | i | i | i | 57 | i | i
COc1cccc(CC(=O)N(CCC2=CCCCC2)c2c(N)n(Cc3ccccc3)c(=O)[nH]c2=O)c1 | nt | i | i | nt | i | i
CC(Oc1ccc(C(=O)c2ccc(F)cc2)cc1)C(=O)N1CCOCC1 (stereo unspecified) | i | nt | i | nt | i | i
CCOc1ccc(N2C(=O)C(CC(=O)Nc3ccc(F)cc3)N(Cc3ccccn3)C2=S)cc1 (stereo unspecified) | i | i | i | 68 | i | i
O=C1NC2(CCCCCC2)C(=O)N1Cc1cccc([N+](=O)[O-])c1 | nt | nt | i | nt | i | i
Cc1cc(C(=O)Nc2cnc3ccccc3c2)ccc1[N+](=O)[O-] | i | i | i | i | i | i
O=C(NCCCN1CCc2ccccc2C1)Nc1ccc(Cl)cc1 | i | nt | i | 78 | i | i
Cc1cccc(C)c1-n1cccc1/C=C1\SC(=S)N(c2cccc(C(=O)O)c2)C1=O | i | i | 111 | i | i | i
CCOc1ccc2c(c1)C(C)=CC(C)(C)N2C(=O)Nc1ccccc1F | i | i | i | 68.3 | i | i

High-throughput results: PubChem, several laboratories
